Tests used:
ACVR1 (ALK2) = biological target: T1, ACVR1 (ALK2) (Homo sapiens, UniProt Q04771); assay: SelectScreen LanthaScreen Eu Kinase Binding Assay
T1 sequence (Q04771 21-509): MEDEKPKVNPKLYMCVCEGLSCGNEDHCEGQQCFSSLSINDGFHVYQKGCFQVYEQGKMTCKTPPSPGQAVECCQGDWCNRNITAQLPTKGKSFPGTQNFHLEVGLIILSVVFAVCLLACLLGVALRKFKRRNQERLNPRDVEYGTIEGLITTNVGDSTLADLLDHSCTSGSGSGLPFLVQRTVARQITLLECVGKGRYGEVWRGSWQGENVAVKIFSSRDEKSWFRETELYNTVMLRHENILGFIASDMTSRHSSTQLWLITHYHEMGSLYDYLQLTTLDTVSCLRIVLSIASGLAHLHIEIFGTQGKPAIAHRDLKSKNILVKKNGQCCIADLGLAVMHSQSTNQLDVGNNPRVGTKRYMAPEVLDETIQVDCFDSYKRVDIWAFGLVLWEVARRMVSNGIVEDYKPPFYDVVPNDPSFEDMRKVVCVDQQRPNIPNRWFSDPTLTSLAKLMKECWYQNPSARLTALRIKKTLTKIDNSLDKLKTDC

[1] = system: BMP6-pSMAD1/5/8 in HepG2 cells; assay: BMP6-induced phosphorylation of SMAD1/5/8 in HepG2 cells, western blot; assay type: cell-based; conditions: HepG2, 10 ng/mL BMP6 30 min, cpd added 2 hours before
How it was run: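 HepG2 cells were grown in EMEM with 10% FCS and 1% penicillin/streptomycin. Test compound was added 2 h before stimulation with BMP6 (10 ng/mL, 30 min). pSMAD1/5/8 was detected by western blot with HRP secondary antibodies, using β-actin as loading control. Results are percent of pSMAD1/5/8 induction normalized to vehicle-treated cells, n = 5, mean ± SEM.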

[2] = system: IL-6-pSTAT3 in HepG2 cells; assay: IL-6-induced phosphorylation of STAT3 in HepG2 cells, western blot; assay type: cell-based; conditions: HepG2, 10 ng/mL IL-6 20 min
How it was run: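 Western blot for pSTAT3 in HepG2 cells (EMEM, 10% FCS, 1% penicillin/streptomycin) after 20 min of 10 ng/mL IL-6, with test compound present. β-actin served as loading control. Values are percent of pSTAT3 induction relative to vehicle-treated cells, n = 2, mean ± SEM.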

patients = conditions: clinical studies ref 18, 20; cited from earlier work
[3] = system: FPN1 protein in RAW 264.7 cells; assay type: cell-based, murine; conditions: RAW 264.7, FeCl3 50 μM 20 h, hepcidin 1 μg/mL + MMB 10 nM-1 μM 6 h
How it was run: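 RAW 264.7 cells were cultured in DMEM with 10% FCS, 1% penicillin/streptomycin and 2 mM glutamine at 37°C and 5% CO2. FeCl3 (50 μM, 20 h) induced FPN1. Cells then received hepcidin (1 μg/mL) alone or with test compound (10, 100, 500 nM, 1 μM) for another 6 h. Untreated cells were controls. FPN1 was measured by western blot and densitometry, normalized to β-actin, n = 3 per group.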

ACD rats = assay: PG-APS-induced rat model of anemia of chronic disease; assay type: in vivo
How it was run: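 Female Lewis rats on standard diet (180 mg iron/kg) were made anemic by intraperitoneal PG-APS. From 2 weeks after PG-APS they received test compound 25 mg/kg or vehicle once daily for 3 days up to 21 days. Hb and RBC were counted on a Vet-ABC analyzer. Serum iron was measured by QuantiChrom kit. Spleen FPN1 was measured by western blot (n = 4). Liver Inhibin BB mRNA was measured by TaqMan RT-PCR on 4 μg of guanidinium-phenol-extracted RNA. Time points were compared by unpaired t test.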

healthy rats = assay: MMB treatment of healthy rats; assay type: in vivo, rat
[4] = ACD rats, 25 mg/kg once daily, days 14 and 21, vs vehicle
[5] = ACD rats, 5, 10 or 25 mg/kg for 3 days, hepatic nuclear extracts
[6] = ACD rats, 5, 10 or 25 mg/kg once daily for 3 days
[7] = ACD rats, 5, 10 or 25 mg/kg, 3 weeks, FACS
[8] = healthy rats, 5, 10 or 25 mg/kg
[9] = healthy rats, any MMB dose, 3 days

SMILES: N#CC[C@H](C1CCCC1)n1cc(-c2ncnc3[nH]ccc23)cn1 [RUX, ruxolitinib, reference compound]
- inhibitory activity in type I BMPR kinase / TGFBR1 binding assays (ACVR1 (ALK2); ACVR1/ALK2, BMPR1a/ALK3 and TGFBR1/ALK5 assays): no relevant inhibitory activity
- inhibition of BMP6-pSMAD1/5/8 signaling [1]: not BMP6-pSMAD1/5/8
- inhibition of IL-6-pSTAT3 signaling [2]: blocked
- patients who experienced grade 3 or 4 anemia (patients): 45.2%

SMILES: N#CCNC(=O)c1ccc(-c2ccnc(Nc3ccc(N4CCOCC4)cc3)n2)cc1 [MMB, momelotinib]
- IC50 (ACVR1 (ALK2)): 8.4 nM
- inhibition of BMP6-pSMAD1/5/8 signaling [1]: inhibited
- inhibition of IL-6-pSTAT3 signaling [2]: inhibited
- effect on FPN1 protein expression in presence of hepcidin [3]: no effect
- mean corpuscular Hb (ACD rats; ACD rats, 25 mg/kg once daily): increase
- mean corpuscular volume (ACD rats; ACD rats, 25 mg/kg once daily): increase
- neutrophil count (ACD rats; ACD rats, 25 mg/kg once daily): reductions
- white blood cell count (ACD rats; ACD rats, 25 mg/kg once daily): reductions
- Hb concentrations (ACD rats; [4]): significant increase
- RBC count (ACD rats; [4]): significant increase
- FPN1 expression in the spleen (ACD rats; ACD rats, 25 mg/kg, 3 days): increase
- ferritin protein levels in the spleen (ACD rats; ACD rats, 25 mg/kg, 3 days): decreased
- circulating iron concentrations (ACD rats; ACD rats, 25 mg/kg, up to 21 days): increase
- Inhibin BB mRNA levels in the liver (ACD rats; ACD rats, 5, 10 or 25 mg/kg for 3 days): decreased
- pSMAD1/5/8 in the livers (ACD rats; [5]): dose-dependent reduction
- pSTAT3 in the livers (ACD rats; [5]): dose-dependent reduction
- liver Hamp mRNA expression (ACD rats; [6]): reduced
- serum hepcidin levels (ACD rats; [6]): dose-dependent decrease
- serum iron (ACD rats; [6]): dose-dependent increase
- numbers of mature RBCs in bone marrow (ACD rats; [7]): dose-dependent increase
- numbers of reticulocytes in bone marrow (ACD rats; [7]): dose-dependent increase
- splenic IL-6 cytokine mRNA levels (ACD rats; ACD rats, 3 days, especially at 25 mg/kg): modulated
- erythropoietic / circulating iron effects in healthy rats (healthy rats; [8]): did not induce any of these effects
- pSMAD1/5/8 protein levels (healthy rats; [8]): not affected
- pSTAT3 protein levels (healthy rats; [8]): not affected
- FPN1 protein levels in the spleen (healthy rats; [9]): no changes
- Hamp mRNA expression in the liver (healthy rats; [9]): no changes
- serum iron levels (healthy rats; [9]): no changes
- patients who experienced grade 3 or 4 anemia (patients): 3%

Source: paper PMC5693322 (Blood, 2017)
